Measured values collected from several papers.
Effect on: enzyme activity
Mode: inhibitor
rep main protease: Replicase polyprotein 1ab, main protease (rep, Severe acute respiratory syndrome coronavirus 2, UniProt P0DTD1)
rep papain-like protease: Replicase polyprotein 1ab, papain-like protease (rep, Severe acute respiratory syndrome coronavirus 2, UniProt P0DTD1)

Cn1c(C(=O)Nc2ccc3c(c2)OCCO3)cc2c(=O)n3ccccc3nc21 — inhibition (rep main protease; 1 mM): 96%
C[C@@H]1O[C@@H](O[C@@H]2[C@@H](O)[C@H](OCCc3ccc(O)c(O)c3)O[C@H](CO)[C@H]2OC(=O)/C=C/c2ccc(O)c(O)c2)[C@H](O)[C@H](O)[C@H]1O — inhibition (rep main protease; 10 µM): 34.6%
CC[PH](CC)(CC)[Au][S][C@@H]1O[C@H](COC(C)=O)[C@@H](OC(C)=O)[C@H](OC(C)=O)[C@H]1OC(C)=O — inhibition (rep main protease; 20 µM): 100%
C/N=c1\nc(-c2ccccc2)n(-c2ccccc2)s1 — inhibition (rep main protease; 0.1 µM): 16.4%
Cc1cc(O)c2c(c1)C(=O)C=CC2=O — inhibition (rep main protease; 10 µM): 103%
Cc1cccc(NC2CS(=O)(=O)CC2O)c1 (centres unmarked) — inhibition (rep main protease; 20 µM): 7.43%
COCOc1cc(C)cc2c1C(=O)C=CC2=O — inhibition (rep main protease; 1 µM): 4.6%
O=C(Oc1cncc(Cl)c1)c1cc2c(Cl)cc(Cl)cc2[nH]1 — inhibition (rep main protease; fluorescence; 10 µM, pH 7.2): 100%
C[C@@H]1O[C@@H](OC[C@H]2O[C@@H](OCCc3ccc(O)c(O)c3)[C@H](OC(=O)/C=C/c3ccc(O)c(O)c3)[C@@H](O)[C@@H]2O)[C@H](O)[C@H](O)[C@H]1O — inhibition (rep main protease; 100 µM): 99.3%
CCc1ccc(NC(=O)c2cc3c(=O)n4ccccc4nc3n2C)cc1 — inhibition (rep main protease; 1 µM): 11%
NC(=S)NNc1ccc(S(N)(=O)=O)cc1 — inhibition (rep main protease; 20 µM): 42.1%
O=C(/C=C/c1ccc(O)c(O)c1)O[C@@H]1C[C@](O)(C(=O)O)C[C@@H](O)[C@H]1O — inhibition (rep papain-like protease; 50 µM): 12.5%
N=C(N)c1ccc2cc(OC(=O)c3ccc(N=C(N)N)cc3)ccc2c1 — inhibition (rep main protease; 10 µM): 13%
O=C1C=CC(=O)c2c(O)cccc21 — inhibition (rep main protease; 0.1 µM): 20.3%
O=c1c(O)c(-c2ccccc2)oc2cc(O)cc(O)c12 — inhibition (rep main protease; FRET; 10 µM, 10 min): 25 to 50%
O=C(/C=C/c1ccc2ncccc2c1)N1CCC[C@@]2(CCN(C(=O)c3cc(=O)[nH]c(=O)[nH]3)C2)C1 — inhibition (rep main protease; 5 µM): 18%
Cc1ccc2nc(Cl)c(/C=N/NC(=O)c3ccncc3)cc2c1 — inhibition (rep papain-like protease; 100 µM): 38.4%
O=C(/C=C/c1ccc(O)c(O)c1)O[C@@H]1C[C@](O)(C(=O)O)C[C@@H](O)[C@H]1O — inhibition (rep main protease; FRET; 10 µM, 10 min): < 25%
O=C(/C=C/c1ccc(O)c(O)c1)OC1CC(OC(=O)/C=C/c2ccc(O)c(O)c2)(C(=O)O)CC(O)C1O (centres unmarked) — inhibition (rep papain-like protease; 50 µM): 14.4%
COc1cc2ccc(=O)oc2cc1O — inhibition (rep main protease; fluorescence; 10 µM, pH 7.2): 61%
Cc1cc(O)c2c(=O)c3c(O)cc(O)c4c5c(O)cc(O)c6c(=O)c7c(O)cc(C)c8c1c2c(c34)c(c78)c65 — inhibition (rep main protease; 20 µM): 31.5%
Cc1nc(C(=O)N2CC[C@@H]([C@@H]3CCCN3C(=O)c3cc(O)c4ccoc4c3)C2)cc(=O)[nH]1 — inhibition (rep main protease; 5 µM): 12.2%
Cc1cccn2c(=O)c3cc(C(=O)Nc4ccc(N(C)C)cc4)n(C)c3nc12 — inhibition (rep main protease; 10 µM): 8.7%
COc1cc(O)c2c(=O)c(O)c(-c3ccc(O)c(O)c3)oc2c1 — inhibition (rep main protease; 20 µM): 52%
COc1cc(CC(C)NCc2cc(NC(=O)c3ccccn3)cc(C(=O)N(C)C)c2)ccc1O (centres unmarked) — inhibition (rep main protease; 100 µg/mL): 5.47%
O=C(Oc1cncc(Br)c1)c1cccc2[nH]ccc12 — inhibition (rep main protease; fluorescence; 10 µM, pH 7.2): 100%
C=C[C@@H]1C[C@]1(NC(=O)[C@@H]1C[C@@H]2CN1C(=O)[C@H](C(C)(C)C)NC(=O)O[C@@H]1C[C@H]1CCCCCc1nc3ccc(OC)cc3nc1O2)C(=O)NS(=O)(=O)C1CC1.O — inhibition (rep main protease; 20 µM): 1.19%
O=C(NCc1cccnc1)Nc1csc([N+](=O)[O-])c1 — inhibition (rep main protease; 20 µM): 4.45%
O=C1C=CC(=O)c2ccccc21 — inhibition (rep main protease; 0.1 µM): 25%
Cc1cc(NC(=O)c2cc3c(=O)n4cccc(C)c4nc3n2C)ccc1Br — inhibition (rep main protease; 1 µM): 14%
COc1ccc2nc(Cl)c(/C=N/c3ccc(-c4nc5ccccc5[nH]4)cc3)cc2c1 — inhibition (rep papain-like protease; 10 µM): 2.1%
CCOC(=O)COc1cc(C)cc2c1C(=O)C=CC2=O — inhibition (rep main protease; 1 µM): 94.6%
Cn1c(C(=O)Nc2ccc(Cl)cc2)cc2c(=O)n3ccccc3nc21 — inhibition (rep main protease; 100 µM): 33%
O=C(O)[C@H]1O[C@@H](Oc2cc3oc(-c4ccc(O)cc4)cc(=O)c3c(O)c2O)[C@H](O)[C@@H](O)[C@@H]1O — inhibition (rep papain-like protease; 50 µM): 41.8%
CCc1cscc1C(=O)N1Cc2ccccc2C[C@H]1CNC(=O)c1cccc2[nH]ncc12 — inhibition (rep main protease; 5 µM): 10.8%
COc1cc(O)cc(/C=C/c2ccc(O)cc2)c1 — inhibition (rep main protease; 20 µM): 38.1%
CCC(=O)Oc1cccc2c1C(=O)C=CC2=O — inhibition (rep main protease; 0.1 µM): 35%
O=c1n(-c2ccc(F)cc2)nc2n1CCCN2 — inhibition (rep main protease; 20 µM): 10.2%
Cc1ccc2nc(Cl)c(C=Nc3cc(Br)ccn3)cc2c1 — inhibition (rep papain-like protease; 10 µM): 4.6%
O=C1c2cccc(O)c2C(=O)c2c(O)cc(CO)cc21 — inhibition (rep main protease; 10 µM): 10.1%
O=c1cc(-c2ccc(O)cc2)oc2cc(O)c(O)c(O)c12 — inhibition (rep papain-like protease; 50 µM): 65.7%
